Results: ChEMBL document CHEMBL1142862, “Selective NR1/2B N-methyl-D-aspartate receptor antagonists among indole-2-carboxamides and benzimidazole-2-carboxamides” (J Med Chem, 2007)
pIC50: −log10 of the molar value.

How the values were obtained:
[1] = biological target: T1, Glutamate receptor ionotropic, NMDA 2B (Rattus norvegicus, UniProt Q00960); test: Antagonist activity at NR2B NMDA receptor in Wistar rat neocortical cells assessed as inhibition of NMDA-evoked elevation of intracellular calcium concentration; assay type: functional, cell-based
How it was run: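 Rat primary neocortical cultures (trypsinised cortex, poly-D-lysine coated wells, glial proliferation stopped with […], serum-free N2 medium) used after 3-10 days in vitro. Compound added (<0.1% DMSO), 5 min baseline, then 40 µM NMDA and 5 min fluorescence recording.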

[2] = biological target: T1, Glutamate receptor ionotropic, NMDA 2B; test: Displacement of [3H]Ro 25,6981 from NR2B NMDA receptor in rat forebrain
How it was run: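 Rat forebrain membranes were washed and suspended in 5 mM TRIS-HCl, pH 7.4, at 1 mg protein/mL. They were incubated 2 h at room temperature with 4 nM [3H]Ro-25,6981 and at least seven compound concentrations. Nonspecific binding was defined with 10 µM Ro-25,6981. Bound and free ligand were separated by GF/B filtration, and filters were counted by liquid scintillation. Results were expressed as % inhibition of specific binding.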

Mus musculus [3] = test: Inhibition of formalin induced nociception in orally dosed NMRI mouse by measuring pain-related licking behavior in late phase; assay type: functional; details: po
How it was run: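 Mice fasted 14-16 h with free 20% glucose. Compound or vehicle (5% Tween 80) given orally 15 min before s.c. injection of 20 µL 1% formalin in 0.9% saline into the dorsal right hindpaw. Licking measured at the peak of the second phase (10-60 min). ED50 reported.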

Mus musculus [4] = test: Inhibition of formalin induced nociception in ip dosed NMRI mouse by measuring pain-related licking behavior in late phase; assay type: functional
How it was run: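 Mouse formalin test: 20 µL 1% formalin in 0.9% saline injected s.c. into the dorsal right hindpaw. Compound given i.p. Pain-related licking scored at the peak of the second (persistent, 10-60 min) phase. ED50 reported.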

T1 sequence (Q00960 whole entry): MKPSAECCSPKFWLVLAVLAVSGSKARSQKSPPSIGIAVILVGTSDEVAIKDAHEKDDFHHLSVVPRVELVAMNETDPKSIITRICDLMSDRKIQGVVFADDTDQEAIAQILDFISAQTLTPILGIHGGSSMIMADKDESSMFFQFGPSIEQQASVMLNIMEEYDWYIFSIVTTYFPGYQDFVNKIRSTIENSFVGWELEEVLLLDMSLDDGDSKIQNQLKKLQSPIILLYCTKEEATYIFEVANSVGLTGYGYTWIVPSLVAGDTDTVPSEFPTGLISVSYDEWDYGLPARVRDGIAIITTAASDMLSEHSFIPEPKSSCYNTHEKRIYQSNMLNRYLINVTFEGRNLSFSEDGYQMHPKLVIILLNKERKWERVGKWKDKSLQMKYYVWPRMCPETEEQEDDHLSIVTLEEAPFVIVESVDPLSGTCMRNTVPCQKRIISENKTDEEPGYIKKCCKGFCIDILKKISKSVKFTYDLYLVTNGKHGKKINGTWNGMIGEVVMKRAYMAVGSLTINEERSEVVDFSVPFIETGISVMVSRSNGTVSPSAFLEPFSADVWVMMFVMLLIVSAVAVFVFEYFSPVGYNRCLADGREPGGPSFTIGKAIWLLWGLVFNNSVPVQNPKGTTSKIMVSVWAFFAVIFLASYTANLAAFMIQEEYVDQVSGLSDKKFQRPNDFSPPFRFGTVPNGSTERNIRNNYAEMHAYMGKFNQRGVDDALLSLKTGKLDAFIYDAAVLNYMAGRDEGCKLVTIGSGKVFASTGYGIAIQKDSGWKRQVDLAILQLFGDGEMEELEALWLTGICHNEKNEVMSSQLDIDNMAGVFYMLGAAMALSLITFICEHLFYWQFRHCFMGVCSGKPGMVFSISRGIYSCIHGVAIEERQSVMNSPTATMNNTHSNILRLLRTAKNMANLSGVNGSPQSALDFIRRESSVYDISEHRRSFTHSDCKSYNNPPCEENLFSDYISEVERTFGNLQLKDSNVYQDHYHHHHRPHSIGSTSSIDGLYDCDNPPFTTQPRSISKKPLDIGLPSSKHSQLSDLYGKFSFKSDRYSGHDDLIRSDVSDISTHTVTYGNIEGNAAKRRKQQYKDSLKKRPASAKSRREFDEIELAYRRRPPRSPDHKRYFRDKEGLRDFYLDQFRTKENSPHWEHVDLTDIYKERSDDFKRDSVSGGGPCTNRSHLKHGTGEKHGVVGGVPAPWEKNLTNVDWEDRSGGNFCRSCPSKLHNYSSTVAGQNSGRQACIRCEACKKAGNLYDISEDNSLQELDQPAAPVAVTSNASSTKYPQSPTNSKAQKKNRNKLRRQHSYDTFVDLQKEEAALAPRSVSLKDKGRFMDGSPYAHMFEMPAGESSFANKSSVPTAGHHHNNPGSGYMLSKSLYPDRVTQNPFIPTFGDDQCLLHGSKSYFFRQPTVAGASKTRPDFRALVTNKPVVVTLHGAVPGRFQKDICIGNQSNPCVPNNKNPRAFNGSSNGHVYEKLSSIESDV

Compound `O=C(c1nc2cc(O)ccc2[nH]1)N1CCC(Oc2ccc(Cl)cc2)CC1` has a pIC50 [1] of 8.77 and a pIC50 [2] of 7.85.

Compound `CS(=O)(=O)Nc1ccc2nc(CN3CCC(Cc4ccccc4)CC3)[nH]c2c1` has a pIC50 [1] of 8.07.

For `O=S(=O)(c1cc2ccc(O)cc2[nH]1)N1CCC(Cc2ccccc2)CC1`, the pIC50 [1] was under 5.10.

`Cc1cccc(CC2CCN(C(=O)c3nc4cc(O)ccc4[nH]3)CC2)c1` gave a pIC50 [1] of 8.62 and a pIC50 [2] of 8.30.

In the case of `O=C(c1nc2c(O)ccc(O)c2[nH]1)N1CCC(Cc2ccccc2)CC1`, the pIC50 [1] was 8.52 and the pIC50 [2] was 8.00.

For `O=C(c1cc2ccc(O)cc2[nH]1)N1CCC(CCc2ccccc2)CC1`, the pIC50 [1] was 6.06 and the pIC50 [2] was 6.44.

Compound `O=C(c1ccccc1)C1CCN(C(=O)c2cc3ccc(O)cc3[nH]2)CC1` has a pIC50 [1] of 6.13.

In the case of `N=C(c1cc2ccc(O)cc2[nH]1)N1CCC(Cc2ccccc2)CC1`, the pIC50 [1] was 8.07 and the pIC50 [2] was 8.00.

`COc1ccc(CC2CCN(C(=O)c3cc4ccc(O)cc4[nH]3)CC2)cc1` showed a pIC50 [1] of 7.10 and a pIC50 [2] of 7.77.

For `CS(=O)(=O)Nc1ccc2cc(C(=O)N3CCC(Cc4ccccc4)CC3)[nH]c2c1`, the pIC50 [1] was 7.52 and the pIC50 [2] was 8.05.

For `COc1cccc(CC2CCN(C(=O)c3nc4cc(O)ccc4[nH]3)CC2)c1`, the pIC50 [1] was 8.60 and the pIC50 [2] was 8.52.

With `O=C(c1cc2cc(O)ccc2s1)N1CCC(Cc2ccccc2)CC1` the pIC50 [1] was 5.25 and the pIC50 [2] was under 5.00.

`O=C(c1cc2c(ccc3[nH]cnc32)[nH]1)N1CCC(Cc2ccccc2)CC1` showed a pIC50 [1] of 7.30 and a pIC50 [2] of 8.22.

With `O=C(c1cc2cc(O)cc(O)c2[nH]1)N1CCC(Cc2ccccc2)CC1` the pIC50 [1] was 7.51 and the pIC50 [2] was 6.97.

`O=C(c1nc2cc(O)ccc2[nH]1)N1CCC(Oc2ccc(F)cc2)CC1` was tested, and the pIC50 [1] was 8.54 and the pIC50 [2] was 8.22.

Work on `CS(=O)(=O)Nc1ccc2[nH]c(C(=O)N3CCC(Cc4ccccc4)CC3)nc2c1` yielded a pIC50 [1] of 8.89 and a pIC50 [2] of 8.52.

In the case of `Nc1ccc2[nH]c(C(=O)N3CCC(Cc4ccccc4)CC3)nc2c1`, the pIC50 [1] was 7.40 and the pIC50 [2] was 6.84.

`CS(=O)(=O)Nc1cccc2[nH]c(C(=O)N3CCC(Cc4ccccc4)CC3)cc12` was tested, and the pIC50 [2] was 6.67.

`O=C(c1cc2c(O)cc(O)cc2[nH]1)N1CCC(Cc2ccccc2)CC1` showed a pIC50 [1] of 8.19 and a pIC50 [2] of 8.22.

Compound `O=C(c1cc2c(O)cccc2[nH]1)N1CCC(Cc2ccccc2)CC1` has a pIC50 [1] of 7.80 and a pIC50 [2] of 7.74.

`Nc1cccc2[nH]c(C(=O)N3CCC(Cc4ccccc4)CC3)cc12` was tested, and the pIC50 [1] was 8.37 and the pIC50 [2] was 7.92.

`O=C(c1nc2ccc(O)cc2s1)N1CCC(Cc2ccccc2)CC1` gave a pIC50 [1] of 5.59.

With `O=C(c1cc2ccc(O)cc2o1)N1CCC(Cc2ccccc2)CC1` the pIC50 [2] was under 5.00.

`O=C(c1cc2cc3[nH]c(=O)oc3cc2[nH]1)N1CCC(Cc2ccccc2)CC1` gave a pIC50 [2] of 7.64.

For `O=C(c1cc2ccc(O)cc2[nH]1)N1CCC(OCc2ccccc2)CC1`, the pIC50 [1] was 7.80 and the pIC50 [2] was 7.33.

For `Cn1c(C(=O)N2CCC(Cc3ccccc3)CC2)cc2ccc(O)cc21`, the pIC50 [1] was 5.24.

For `O=C(c1cc2c(ccc3cn[nH]c32)[nH]1)N1CCC(Cc2ccccc2)CC1`, the pIC50 [1] was 7.24 and the pIC50 [2] was 7.19.

For `O=C(c1cc2ccc(O)cc2[nH]1)N1CCC(Oc2ccccc2)CC1`, the pIC50 [1] was 6.97 and the pIC50 [2] was 7.05.

`Nc1ccc2cc(C(=O)N3CCC(Cc4ccccc4)CC3)[nH]c2c1` was tested, and the pIC50 [1] was 6.20.

Compound `C[C@@H]([C@@H](O)c1ccc(O)cc1)N1CCC(O)(c2ccccc2)CC1` [TRAXOPRODIL] has an ED50 (Mus musculus [3]) of over 20 mg/kg.

`CS(=O)(=O)Nc1ccc2[nH]c(C(=O)N3CCC(Cc4ccccc4)CC3)cc2c1` was tested, and the pIC50 [1] was 6.20 and the pIC50 [2] was 5.81.

Compound `C[C@@H](CN1CCC(Cc2ccccc2)CC1)[C@@H](O)c1ccc(O)cc1` has a pIC50 [1] of 6.80 and an ED50 (Mus musculus [4]) of 5.1 mg/kg.

`Nc1ccc2[nH]c(C(=O)N3CCC(Cc4ccccc4)CC3)cc2c1` was tested, and the pIC50 [1] was 6.22.

In the case of `Cc1ccc(CC2CCN(C(=O)c3cc4ccc(O)cc4[nH]3)CC2)cc1`, the pIC50 [1] was 6.68 and the pIC50 [2] was 7.55.

`Cc1ccc(OC2CCN(C(=O)c3nc4cc(O)ccc4[nH]3)CC2)cc1` gave a pIC50 [1] of 8.96 and a pIC50 [2] of 8.52.

Compound `O=C(c1cc2cc(O)ccc2[nH]1)N1CCC(Cc2ccccc2)CC1` has a pIC50 [1] of 7.60 and a pIC50 [2] of 7.51.

In the case of `O=C(c1cc2ccc(O)cc2[nH]1)N1CCC(Cc2ccccc2)CC1`, the ED50 (Mus musculus [3]) was 1.7 mg/kg.

In the case of `O=C(c1cc2c(NCc3ccccc3)cccc2[nH]1)N1CCC(Cc2ccccc2)CC1`, the pIC50 [1] was 7.33 and the pIC50 [2] was 6.72.

`O=C(c1cc2ccc(O)cc2[nH]1)N1CCC(C(O)c2ccccc2)CC1` (configuration not stated) showed a pIC50 [1] of 6.95 and a pIC50 [2] of 7.22.

`COc1ccc(CC2CCCCN2C(=O)c2cc3ccc(O)cc3[nH]2)cc1` (configuration not stated) showed a pIC50 [1] of under 5.10.

In the case of `COc1ccccc1CC1CCN(C(=O)c2cc3ccc(O)cc3[nH]2)CC1`, the pIC50 [1] was 6.60.

`Oc1ccc2cc(CN3CCC(Cc4ccccc4)CC3)[nH]c2c1` gave a pIC50 [1] of 5.94.

In the case of `O=C(c1cc2ccc(O)cc2[nH]1)N1CCC(Cc2cccc(F)c2)CC1`, the pIC50 [1] was 7.42 and the pIC50 [2] was 7.51.

With `O=C(c1cc2ccc(O)cc2[nH]1)N1CCC(c2ccccc2)CC1` the pIC50 [1] was under 5.10.

With `O=C(c1cc2ccc(O)cc2[nH]1)N1CCC(Cc2ccc(F)cc2)CC1` the pIC50 [1] was 7.05 and the pIC50 [2] was 7.92.

`O=C(c1cc2c(ccc3[nH]ncc32)[nH]1)N1CCC(Cc2ccccc2)CC1` was tested, and the pIC50 [1] was 7.70 and the pIC50 [2] was 8.30.

With `O=c1[nH]c2ccc([S+]([O-])CCN3CCC(Cc4ccc(F)cc4)CC3)cc2o1` (configuration not stated) [BESONPRODIL] the ED50 (Mus musculus [3]) was 2.4 mg/kg.

`O=C(c1cc2cc(O)ccc2o1)N1CCC(Cc2ccccc2)CC1` was tested, and the pIC50 [1] was 5.72 and the pIC50 [2] was under 5.00.

Compound `O=C(c1nc2cc3[nH]c(=O)oc3cc2[nH]1)N1CCC(Cc2ccccc2)CC1` has a pIC50 [1] of 6.71.

For `O=C(c1cc2cccc(O)c2[nH]1)N1CCC(Cc2ccccc2)CC1`, the pIC50 [1] was 6.78 and the pIC50 [2] was 6.42.
